Assay results taken from ChEMBL document CHEMBL1152422, “Cytotoxic triterpenoids from the rhizomes of Astilbe chinensis” (J Nat Prod, 2009).

Legend:
Assay type in all cases: functional, cell-based
HL-60 = assay: Cytotoxicity against human HL60 cells by rapid colorimetric assay
Summary of the method: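 HL-60 human promyelocytic leukaemia cells were maintained in IMDM with 20% FBS at 37 °C in a CO2 incubator before testing against the cell panel.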

SNU1 = assay: Cytotoxicity against human SNU1 cells by rapid colorimetric assay
Summary of the method: (§1)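 A549, SNU-1, K562 and HepG2 cells were grown in RPMI1640 and MEM with 10% FBS at 37 °C in a CO2 incubator before testing against the cell panel.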

K562 = assay: Cytotoxicity against human K562 cells by rapid colorimetric assay; summary of the method: as §1
A549 = assay: Cytotoxicity against human A549 cells by rapid colorimetric assay; summary of the method: as §1
HepG2 = assay: Cytotoxicity against human HepG2 cells by rapid colorimetric assay; summary of the method: as §1

| Compound | IC50 (HL-60) [µM] | IC50 (SNU1) [µM] | IC50 (K562) [µM] | IC50 (A549) [µM] | IC50 (HepG2) [µM] |
| --- | --- | --- | --- | --- | --- |
| C[C@H]1[C@H](C)CC[C@]2(C)CC[C@]3(C(=O)O)C(=CC[C@@H]4[C@@]5(C)CC[C@H](O)[C@](C)(CO)[C@@H]5[C@H](O)C[C@]43C)[C@H]12 | > 10 | > 10 | > 10 | > 10 | > 10 |
| CC(=O)O[C@H]1CC[C@]2(C)[C@H]3CC=C4[C@@H]5[C@@H](C)[C@H](C)CC[C@]5(C)CC[C@@]4(C(=O)O)[C@]3(C)CC[C@H]2C1(C)C | 9.4 | > 10 | > 10 | > 10 | > 10 |
| CC[C@@]1(O)C(=O)OCc2c1cc1n(c2=O)Cc2cc3ccccc3nc2-1 [CAMPTOTHECIN] | 0.8 |  |  |  |  |
| CC1(C)CC[C@]2(C)CC[C@]3(C(=O)O)C(=CC[C@@H]4[C@@]5(C)CC[C@@H](O)C(C)(C)C5=CC[C@]43C)[C@@H]2C1 | > 10 | > 10 | > 10 | > 10 | > 10 |
| CC(=O)O[C@@H]1CC[C@]2(C)[C@H]3CC=C4[C@@H]5CC(C)(C)CC[C@]5(C)CC[C@@]4(C(=O)O)[C@]3(C)CC[C@H]2C1(C)C | 9.3 | > 10 | > 10 | > 10 | > 10 |
| CC(=O)O[C@H]1CC[C@]2(C)[C@H]3CC=C4[C@@H]5[C@@H](C)[C@H](C)CC[C@]5(C)CC[C@@]4(C(=O)O)[C@]3(C)C[C@@H](O)[C@H]2C1(C)C | 9.6 | > 10 | > 10 | > 10 | > 10 |
| COc1cccc2c1C(=O)c1c(O)c3c(c(O)c1C2=O)C[C@@](O)(C(=O)CO)C[C@@H]3O[C@H]1C[C@H](N)[C@H](O)[C@H](C)O1 [DOXORUBICIN] |  | 4 | 2.5 | 2.2 |  |
| CC1(C)CC[C@]2(C)CC[C@]3(C(=O)O)C(=CC[C@@H]4[C@@]5(C)CC[C@H](O)[C@](C)(CO)[C@@H]5CC[C@]43C)[C@@H]2C1 | > 10 | > 10 | > 10 | > 10 | > 10 |
| CC1(C)CC[C@]2(C)CC[C@]3(C(=O)O)C(=CC[C@@H]4[C@@]5(C)CC[C@H](O)[C@@](C)(CO)[C@@H]5[C@H](O)C[C@]43C)[C@@H]2C1 | 3.5 | > 10 | > 10 | > 10 | > 10 |
| C=C1[C@@H]2[C@H](O)C[C@]3(C)[C@H](CC=C4[C@@H]5CC(C)(C)CC[C@]5(C)CC[C@]43C(=O)O)[C@@]2(C)CC[C@@H]1O | > 10 | > 10 | > 10 | > 10 | > 10 |
| CC(=O)O[C@@H]1CC[C@]2(C)[C@H]3CC=C4[C@@H]5[C@@H](C)[C@H](C)CC[C@]5(C)CC[C@@]4(C(=O)O)[C@]3(C)CC[C@H]2C1(C)C | 3.9 | > 10 | > 10 | > 10 | > 10 |
| CC1(C)CC[C@]2(C)CC[C@]3(C(=O)O)C(=CC[C@@H]4[C@@]5(C)CC[C@H](O)C(C)(C)[C@@H]5CC[C@]43C)[C@@H]2C1 | 8.9 | 9.3 | > 10 | > 10 | > 10 |
| C[C@H]1[C@H](C)CC[C@]2(C)CC[C@]3(C(=O)O)C(=CC[C@@H]4[C@@]5(C)CC[C@H](O)C(C)(C)[C@@H]5CC[C@]43C)[C@H]12 | 8.2 | > 10 | > 10 | > 10 | > 10 |
| CC(=O)O[C@H]1CC[C@]2(C)[C@H]3CC=C4[C@@H]5CC(C)(C)CC[C@]5(C)CC[C@@]4(C(=O)O)[C@]3(C)C[C@@H](O)[C@H]2C1(C)C | 5.1 | > 10 | > 10 | > 10 | > 10 |
